Among the data in ChEMBL document CHEMBL1136011, “Nitric oxide releasing morpholine derivatives as hypolipidemic and antioxidant agents” (J Med Chem, 2002) are Decrease and % release of nitric oxide values, retold here.

The structures appear in SMILES notation.

The subject of assay [1] is Rattus norvegicus. Description: Hypolipidemic activity as percentage decrease in plasma levels of the LDL-cholesterol at 56 uM/kg administered intraperitoneally in rats. Format: functional. The procedure, abridged: (§1)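 Hyperlipidemia induced in rats by Triton WR 1339 (200 mg/kg ip, aqueous solution). 1 h later, test agent 56 μmol/kg in saline given ip; controls receive saline alone. Blood is drawn from the aorta 24 h after Triton, and plasma total cholesterol, LDL-cholesterol and triglyceride are determined. Groups of four to six rats; Student's t-test.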

For assay [2], the system named is Rattus norvegicus. Briefly: Hypolipidemic activity as percentage decrease in plasma levels of the cholesterol at 56 uM/kg administered intraperitoneally in rats. It is filed as functional. Summed up: as §1
Assay [3] has as its system Rattus norvegicus. Description: Hypolipidemic activity as percentage decrease in plasma levels of the triglyceride at 56 uM/kg administered intraperitoneally in rats. Format: functional. Summed up:
as §1

Assay [4] is described as follows: In vitro percentage release of nitric oxide. The procedure, abridged: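 Nitric oxide release measured spectrophotometrically at 540 nm with a commercial kit. Determinations at least in duplicate.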
Assay [5] deals with Rattus norvegicus. Description: Hypolipidemic activity as percentage decrease in plasma levels of the LDL-cholesterol at 168 administered perorally in rats. Format: functional. The procedure, abridged:
(§2)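 Test agent 168 μmol/kg given orally to rats 3 h before Triton WR 1339 (200 mg/kg ip, aqueous solution). Blood is drawn from the aorta 24 h after Triton, and plasma total cholesterol, LDL-cholesterol and triglyceride are determined. Groups of four to six rats; Student's t-test.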

The test system of assay [6] is Rattus norvegicus. Description: Hypolipidemic activity as percentage decrease in plasma levels of the cholesterol at 168 administered perorally in rats. Format: functional. The procedure, abridged: as §2
Assay [7] deals with Rattus norvegicus. Briefly: Hypolipidemic activity as percentage decrease in plasma levels of the triglyceride at 168 administered perorally in rats. Format: functional. The procedure, abridged: as §2

Turning to `O=[N+]([O-])OCCCOC1(c2ccc(-c3ccccc3)cc2)CN2CCCCC2CO1` (stereo not drawn), the Decrease in the assay with Rattus norvegicus [1] worked out at 25%; with Rattus norvegicus [2], 20%; in the assay with Rattus norvegicus [3], 37%. Also, in assay [4], the % release of nitric oxide turned out to be 4.6%.
The matching figures for `CN1CC(OCCCO[N+](=O)[O-])(c2ccc(-c3ccccc3)cc2)OC2CCCCC21` (stereo not drawn): 1%, 23%, 38% and 1%.
In the case of `CC(C)(Sc1cc(C(C)(C)C)c(O)c(C(C)(C)C)c1)Sc1cc(C(C)(C)C)c(O)c(C(C)(C)C)c1` [PROBUCOL], the Decrease is reported as 18% in the assay with Rattus norvegicus [1], 18% with Rattus norvegicus [2] and 11% with Rattus norvegicus [3].
`CC(=O)N[C@@H](C(=O)O)C(C)(C)SN=O`: in assay [4], the % release of nitric oxide amounted to 56.7%.
For `CN1CCOC(OCCCO[N+](=O)[O-])(c2ccc(-c3ccccc3)cc2)C1` (stereo not drawn), the Decrease was found to be 36% in the assay with Rattus norvegicus [5]; 47% with Rattus norvegicus [1]; 40% in the assay with Rattus norvegicus [6]; 63% with Rattus norvegicus [2]; 54% in the assay with Rattus norvegicus [7]; 85% with Rattus norvegicus [3]. This compound also had a % release of nitric oxide in assay [4] of 17.3%.
In the case of `CN1CCOC(OCCCO[N+](=O)[O-])(c2ccccc2)C1` (stereo not drawn), the Decrease in the assay with Rattus norvegicus [1] is 43%; in the assay with Rattus norvegicus [2], 20%; with Rattus norvegicus [3], 45%. Besides, the % release of nitric oxide in assay [4] is 27.2 µM µM-1.
